Measurements taken from paper PMC8367020 (Journal of the American Chemical Society, 2021).
“And” between values parts separate entries of the source, which are not always exact repeats. Equal entries are not always repeated. Where two headings read alike, the source gives them in different places. Marks after values point to notes of the source that are not given here.

How the values were obtained:
hOAT [1] = target: T1, hOAT (Homo sapiens, UniProt P04181); conditions: cited from earlier work
T1 sequence (P04181 26-439): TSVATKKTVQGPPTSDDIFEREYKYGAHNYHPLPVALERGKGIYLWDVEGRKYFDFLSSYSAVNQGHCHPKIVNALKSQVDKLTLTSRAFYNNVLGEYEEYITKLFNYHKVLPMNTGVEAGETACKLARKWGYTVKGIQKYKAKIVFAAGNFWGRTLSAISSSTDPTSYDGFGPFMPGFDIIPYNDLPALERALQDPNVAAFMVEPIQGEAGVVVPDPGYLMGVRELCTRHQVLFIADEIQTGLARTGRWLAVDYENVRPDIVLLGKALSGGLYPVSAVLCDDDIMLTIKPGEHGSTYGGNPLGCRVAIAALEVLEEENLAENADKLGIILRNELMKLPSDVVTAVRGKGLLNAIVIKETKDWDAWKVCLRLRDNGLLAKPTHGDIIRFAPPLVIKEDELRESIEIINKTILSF

[2] = tested on: alanine aminotransferase (Ala-AT); conditions: up to 4 mM; cited from earlier work
GABA-AT [3] = target: T2, GABA-AT (Sus scrofa, UniProt P80147); assay: Reversible inhibition of GABA-AT; assay type: biochemical; conditions: Ki = IC50/(1+[S]/Km)
T2 sequence (P80147 29-500): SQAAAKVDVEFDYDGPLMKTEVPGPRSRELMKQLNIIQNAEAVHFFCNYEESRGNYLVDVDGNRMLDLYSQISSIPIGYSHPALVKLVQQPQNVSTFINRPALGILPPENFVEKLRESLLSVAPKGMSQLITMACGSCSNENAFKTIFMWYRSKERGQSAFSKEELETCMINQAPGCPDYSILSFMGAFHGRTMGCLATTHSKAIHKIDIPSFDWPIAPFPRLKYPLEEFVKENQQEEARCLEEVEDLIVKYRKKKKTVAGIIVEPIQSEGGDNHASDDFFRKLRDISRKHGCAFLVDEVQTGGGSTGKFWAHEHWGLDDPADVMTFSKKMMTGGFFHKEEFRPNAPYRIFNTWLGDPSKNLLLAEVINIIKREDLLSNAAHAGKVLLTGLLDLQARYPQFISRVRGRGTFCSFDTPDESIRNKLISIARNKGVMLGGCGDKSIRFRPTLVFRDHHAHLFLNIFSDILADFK

hOAT [4] = target: T1, hOAT; conditions: cited from earlier work; remark: listed apart in the source
[5] = tested on: human-derived HCC mouse model; conditions: 0.1 and 1.0 mg/kg; po; cited from earlier work
GABA-AT [6] = target: T2, GABA-AT; conditions: cited from earlier work
[7] = tested on: aspartate aminotransferase (Asp-AT); conditions: up to 4 mM; cited from earlier work
hOAT [8] = target: T1, hOAT; assay: Time-dependent inactivation kinetics of hOAT; assay type: biochemical
hOAT [9] = target: T1, hOAT; conditions: cited from earlier work; remark: listed apart in the source
hOAT [10] = target: T1, hOAT; assay: Partition ratio determination with hOAT; assay type: biochemical; conditions: in the presence of α-KG, partition ratio = turnover number −1
hOAT [11] = target: T1, hOAT; assay: Stopped-flow transient-state spectrophotometry of hOAT reacting with 6; assay type: biochemical
How it was run: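 Stopped-flow at 10 °C. hOAT (6.94 µM final) was mixed with the test compound (e.g. 1040 µM final; several concentrations). CCD absorbance at 250–800 nm over 0.0137–9843 s came from spliced, averaged short- and long-time datasets, deconvolved by SVD. The 420 nm traces were fitted to three exponentials, and first-phase kobs was fitted against concentration. Quinonoid accumulation assumed ε ~30 mM−1cm−1.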

[12] = tested on: alanine aminotransferase (Ala-AT); assay: Inhibition of Ala-AT; assay type: biochemical; conditions: at concentrations up to 10 mM
[13] = tested on: aspartate aminotransferase (Asp-AT); assay: Inhibition of Asp-AT; assay type: biochemical; conditions: at concentrations up to 10 mM
hOAT [14] = target: T1, hOAT; assay: Denaturing intact protein mass spectrometry of hOAT inactivated by 6; assay type: binding
How it was run: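 Intact hOAT fully inactivated by the test compound was analysed by denaturing intact-protein mass spectrometry, with untreated hOAT run alongside as a control. The added mass was read as the shift from the unmodified protein and compared with theoretical adduct masses.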

hOAT [15] = target: T1, hOAT; assay: 48-hour time-dependent dialysis of inactivated hOAT; assay type: biochemical; conditions: 48-hour dialysis against buffer with excess PLP and α-KG
[16] = hOAT inactivation, mean and standard error

N[C@H]1C[C@@H](C(=O)O)CC1=C(C(F)(F)F)C(F)(F)F [Compound 1, (1S,3S)-3-amino-4-(hexafluoropropan-2-ylidenyl)cyclopentane-1-carboxylic acid]
Fluoride ion release (hOAT [1]): 79 ± 2^b eq. | inhibition of Ala-AT [2]: no inhibition | Ki (GABA-AT [3]): 5.2 ± 0.6 mM | Partition ratio (hOAT [4]): 12 ± 1^b | serum AFP levels [5]: remarkably decreased | tumor growth [5]: inhibited tumor growth | Ki (GABA-AT [6]; GABA-AT, weak reversible inhibition): 4.2 mM | inhibition of GABA-AT (in words) (GABA-AT [6]; preliminary screening): millimolar reversible inhibition | inhibition of Asp-AT [7]: no inhibition | kinact/KI (hOAT [8]; hOAT inactivation efficiency): 16.7 ± 6.7 M⁻¹ s⁻¹ | Ki (hOAT [8]; [16]): 0.09 ± 0.03 mM | kinact (hOAT [8]; [16]): 0.09 ± 0.01 min⁻¹

N[C@H]1C=C(C(=O)O)CCC1(F)F [Compound 2, (S)-3-amino-4,4-difluorocyclohex-1-enecarboxylic acid, reference compound]
improvement in inactivation efficiency (kinact/KI) against hOAT compared to 1 (hOAT [9]; versus compound 1): 23 fold

N[C@H]1C[C@@H](C(=O)O)CC1(F)F [Compound 4, (1R,4S)-4-amino-3,3-difluorocyclopentanecarboxylic acid]
Ki (hOAT [9]; hOAT inactivation): 7.8 mM | Ki (hOAT [8]): 4 ± 1 mM

N[C@H]1C=C(C(=O)O)CC1(F)F [Compound 6, (S)-3-amino-4,4-difluorocyclopent-1-enecarboxylic acid]
Partition ratio (hOAT [10]): 34 and 34 ± 0 | rate of quinonoid decay (hOAT [11]): 0.09 s⁻¹ | rate of second external aldimine formation (bimolecular) (hOAT [11]; 420 nm): 6200 M⁻¹ s⁻¹ | rate constant of final phase (hOAT [11]; external aldimine decay with increase at ~275 nm): 0.007 s⁻¹ | rate of quinonoid species accumulation (hOAT [11]; ~560 nm): 0.4 s⁻¹ | inhibition of Ala-AT [12]: did not show noticeable inhibition | inhibition of Asp-AT [13]: did not show noticeable inhibition | hOAT in apo-enzyme state (hOAT [14]; denaturing MS conditions at pH 2.5): approximately 84% | hOAT covalently modified (hOAT [14]; denaturing MS, hOAT fully inactivated by 6, mass increase 370.07 Da): ~ 16% | residual activity of hOAT after dialysis (hOAT [15]): unchanged | Ki (hOAT [8]): 0.06 ± 0.03 mM | kinact/KI (hOAT [8]): 21.7 M⁻¹ s⁻¹ | improvement in inactivation efficiency (kinact/KI) (hOAT [8]; 6 versus 4, hOAT): 400 fold
